pIC50: −log10 of the molar value. Calls of active or inactive are those of the source. The calls are words filed in the database; no cut-off is given here.
What was measured:
MDA-MB-468 = assay: Antiproliferative activity against human MDA-MB-468 cells after 48 hrs by SRB assay; type: functional, cell-based; details: MDA-MB-468, 48 h
How it was run: (§1)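 SRB assay: 5,000-10,000 cells/well plated, 24 h at 37 °C/5% CO2 before drug; seven concentrations from 100 μM down (two- to ten-fold serial dilutions, DMSO ≤0.1% final) for 48 h; TCA fixation (10% final, 60 min, 4 °C), 0.4% SRB in 1% acetic acid, solubilized in 10 mM Tris base, absorbance 515-564 nm; growth = (Ti−Tz)/(C−Tz)×100; IC50 from sigmoidal variable-slope fit; triplicates, ≥2 independent experiments.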

MDA-MB-231 = assay: Antiproliferative activity against human MDA-MB-231 cells after 48 hrs by SRB assay; type: functional, cell-based; details: MDA-MB-231, 48 h; how it was run: as §1
MCF7 [1] = assay: Antiproliferative activity against human MCF7 cells after 48 hrs by SRB assay; type: functional, cell-based; details: MCF7, 48 h; how it was run: as §1
184B5 = assay: Antiproliferative activity against human 184B5 cells after 48 hrs by SRB assay; type: cell-based; details: 184B5, 48 h; how it was run: as §1
MCF7 [2] = assay: Anticlonogenic activity against human MCF7 cells at 0.39 to 1.5 uM after 12 hrs by crystal violet staining based assay; type: functional, cell-based
How it was run: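 Clonogenic assay: 1000 cells/well seeded, treated after overnight attachment for 12 h, then medium replaced and cells grown until control colonies were large enough; colonies stained with crystal violet.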

pIC50 (MDA-MB-468)	pIC50 (MDA-MB-231)	pIC50 (MCF7 [1])	SMILES	pIC50 (184B5)	Activity (MCF7 [2])
5.33	5.39	5.32	COc1ccc2nc3cc(Cl)ccc3c(NCCCN3C(=O)CCSC3c3ccccc3)c2c1 (configuration not stated)	5.03	
5.34	5.27	5.30	COc1ccc2nc3cc(Cl)ccc3c(NCCCN3C(=O)CCSC3c3ccc(F)cc3)c2c1 (configuration not stated)	4.55	
5.35	5.45	5.47	COc1ccc2nc3cc(Cl)ccc3c(NCCCN3C(=O)CCSC3c3ccc(Cl)cc3)c2c1 (configuration not stated)	5.30	
5.03	5.33	5.15	COc1ccc2nc3cc(Cl)ccc3c(NCCCN3C(=O)CCSC3c3ccc([N+](=O)[O-])cc3)c2c1 (configuration not stated)	4.71	
5.57	5.39	5.64	COc1ccc2nc3cc(Cl)ccc3c(NCCCN3C(=O)CCSC3c3ccccc3F)c2c1 (configuration not stated)	4.45	
5.45	5.58	5.51	COc1ccc2nc3cc(Cl)ccc3c(NCCCN3C(=O)CCSC3c3ccc(N(C)C)cc3)c2c1 (configuration not stated)	4.88	
4.70	4.97	4.81	COc1ccc2nc3cc(Cl)ccc3c(NCCCN3C(=O)CCSC3c3ccccc3Cl)c2c1 (configuration not stated)	4.16	
4.98	5.13	5.05	COc1ccc2nc3cc(Cl)ccc3c(NCCCN3C(=O)CCSC3c3ccnc4ccccc34)c2c1 (configuration not stated)	4.57	
4.59	4.43	4.50	COc1ccc2nc3cc(Cl)ccc3c(NCCCN3C(=O)CCSC3c3ccc(Br)cc3)c2c1 (configuration not stated)	4.45	
5.77	5.48	5.73	COc1ccc2nc3cc(Cl)ccc3c(NCCCN3C(=O)CCSC3c3ccc(N(c4ccccc4)c4ccccc4)cc3)c2c1 (configuration not stated)	5.51	
5.16	5.31	5.26	COc1ccc2nc3cc(Cl)ccc3c(NCCCN3C(=O)CCSC3c3ccc(C)cc3)c2c1 (configuration not stated)	5.25	

The next lines start with the compound.

SMILES	pIC50 (MDA-MB-468)	pIC50 (MDA-MB-231)	pIC50 (MCF7 [1])	pIC50 (184B5)	Activity (MCF7 [2])
CCN(CC)CCCC(C)Nc1c2ccc(Cl)cc2nc2ccc(OC)cc12 (configuration not stated) [QUINACRINE]	5.40	5.49	5.38	5.30	Active
COc1ccc2nc3cc(Cl)ccc3c(NCCCN3C(=O)CCSC3c3ccc[nH]3)c2c1 (configuration not stated)	5.31	5.34	5.78	4.89	
COc1ccc2nc3cc(Cl)ccc3c(NCCCN3C(=O)CCSC3c3c(F)cccc3Cl)c2c1 (configuration not stated)	5.28	5.46	5.37	5.51	
COc1ccc2nc3cc(Cl)ccc3c(NCCCN3C(=O)CCSC3c3ccccc3Br)c2c1 (configuration not stated)	4.41	4.40	4.41	4.81	
COc1ccc2nc3cc(Cl)ccc3c(NCCCN3C(=O)CCSC3c3ccncc3)c2c1 (configuration not stated)	4.67	4.97	4.79	4.84	
COc1ccc2nc3cc(Cl)ccc3c(NCCCN3C(=O)CCSC3c3ccc(F)cc3F)c2c1 (configuration not stated)	5.42	5.34	5.47	5.29	
CCN(CC)CCCC(C)Nc1ccnc2cc(Cl)ccc12 (configuration not stated) [CHLOROQUINE PHOSPHATE]	4.54	4.65	4.42	4.12	
COc1ccc2nc3cc(Cl)ccc3c(NCCCN3C(=O)CCSC3c3ccccc3[N+](=O)[O-])c2c1 (configuration not stated)	5.92	6.11	6.00	5.74	
COc1ccc2nc3cc(Cl)ccc3c(NCCCN3C(=O)CCSC3c3c(Cl)cccc3Cl)c2c1 (configuration not stated)	5.89	5.12	5.36	5.42	
COc1ccc2nc3cc(Cl)ccc3c(NCCCN3C(=O)CCSC3c3ccc(Cl)cc3Cl)c2c1 (configuration not stated)	5.43	5.51	5.73	5.37	
COc1ccc2nc3cc(Cl)ccc3c(NCCCN3C(=O)CCSC3c3c(F)cccc3F)c2c1 (configuration not stated)	5.49	5.36	5.42	4.53	
COc1ccc2nc3cc(Cl)ccc3c(NCCCN3C(=O)CCSC3c3ccco3)c2c1 (configuration not stated)	5.44	5.46	5.45	5.44	
COc1ccc2nc3cc(Cl)ccc3c(NCCCN3C(=O)CCSC3C3CCCCC3)c2c1 (configuration not stated)	5.28	5.23	5.30	5.11	
